Columns and labels:
[1] = Drug metabolism in human gut microbes assessed as metabolite formation by LC-MS/MS analysis; format: ADME
Method in brief: (§1)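 Anaerobic mini gut model: stool homogenized in pre-reduced mGAM (10 mL/g), settled 5 min, 50 μL slurry into 450 μL mGAM; compound 20 μM in DMSO (final DMSO 0.22%); 37 °C, 5% H₂/10% CO₂/85% N₂, up to 24 h; donor 1; triplicate. Supernatant acetonitrile-precipitated (1:3), LC–MS at 45 °C, 0.45 mL/min; metabolites analysed versus feces-free reference incubation in mGAM.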

[2] = Drug metabolism in mini gut model assessed as metabolite formation by LC-MS/MS analysis; format: ADME, tissue-based; method in brief: as §1
[3] = Stability of compound in mini gut model at 24 hrs by LC-MS analysis; format: ADME, tissue-based
Method in brief: (§2)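 Compound 20 μM (DMSO vehicle, final 0.22%) incubated anaerobically at 37 °C in mGAM inoculated with donor 1 fecal slurry (1:10 slurry, 50 μL into 450 μL) and in bacteria-free mGAM as reference, up to 24 h, triplicate. Samples mixed with 3 volumes cold acetonitrile, centrifuged 21,100g 15 min 4 °C; supernatant analysed by LC–MS (45 °C, 0.45 mL/min) for remaining parent drug.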

[4] = Stability of compound in mini gut model assessed as half life by LC-MS analysis; format: ADME, tissue-based; method in brief: as §2
[5] = Stability in human gut microbes assessed as half life by LC-MS analysis; format: ADME; method in brief: as §2

| Structure (SMILES) | Drug metabolism [1] | Drug metabolism [2] | Stability [3] | half-life [4] | half-life [5] |
| --- | --- | --- | --- | --- | --- |
| CCN(CC)C(=O)/C(C#N)=C/c1cc(O)c(O)c([N+](=O)[O-])c1 [ENTACAPONE] | Metabolite_Detected | Metabolite_Notdetected |  |  |  |
| Cl.Oc1noc2c1CCNC2 | Metabolite_Notdetected | Metabolite_Notdetected | Unstable |  |  |
| CCCCNc1ccc(C(=O)OCCOCCOCCOCCOCCOCCOCCOCCOCCOC)cc1 [BENZONATATE] | Metabolite_Notdetected | Metabolite_Notdetected |  | > 2880 min | > 2880 min |
| O=C([O-])[C@H]1/C(=C/CO)O[C@@H]2CC(=O)N21.[K+] [CLAVULANATE POTASSIUM] | Metabolite_Notdetected | Metabolite_Notdetected | Unstable |  |  |
| NS(=O)(=O)c1cc2c(cc1Cl)NCNS2(=O)=O [HYDROCHLOROTHIAZIDE] | Metabolite_Notdetected | Metabolite_Notdetected |  | > 2880 min | > 2880 min |

Now from value to compound:

| Drug metabolism [1] | Drug metabolism [2] | Stability [3] | half-life [4] | half-life [5] | Structure (SMILES) |
| --- | --- | --- | --- | --- | --- |
| Metabolite_Detected | Metabolite_Notdetected |  |  |  | COC1=C(OC)C(=O)C(CCCCCCCCCCO)=C(C)C1=O [IDEBENONE] |
| Metabolite_Detected | Metabolite_Detected | Unstable |  |  | O=S(=O)([O-])CCS.[Na+] [MESNA] |
| Metabolite_Detected | Metabolite_Detected | Unstable |  |  | CCCc1nc(C(C)(C)O)c(C(=O)OCc2oc(=O)oc2C)n1Cc1ccc(-c2ccccc2-c2nnn[nH]2)cc1 [OLMESARTAN MEDOXOMIL] |
| Metabolite_Detected | Metabolite_Notdetected |  | 600 min | 600 min | C1N2CN3CN1CN(C2)C3 [METHENAMINE] |
| Metabolite_Detected | Metabolite_Notdetected |  | 1800 min | 1800 min | N[C@@H](Cc1ccc(O)c(O)c1)C(=O)O [LEVODOPA] |
